Experimental findings from publication PMC6044410 (Structure (London, England : 1993), 2017) are described below.

Assay [1] deals with GST-hTopBP1 BRCT5 WT (Homo sapiens, UniProt Q92547). Put plainly: Fluorescence polarization binding, GST-hBRCT5 WT. Background: Polarisation of emitted light reports the rotation of a fluorescent probe.
The target of assay [2] is TopBP1 BRCT4/5, untagged and GST-tagged forms (Homo sapiens, UniProt Q92547). The experiment in a line: Fluorescence polarization binding, untagged and GST-tagged TopBP1 forms compared. The procedure, abridged:
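Untagged BRCT4/5 was prepared by overnight PreScission cleavage of the GST fusion at 4 °C, then anion exchange at pH 7.0, glutathione-bead removal of GST, and gel filtration. Read-out was ex 485/em 538 nm; KD was curve-fitted and averaged over ≥3 measurements.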

Assay [3] concerns the target human TopBP1 BRCT5, 641-746 (UniProt Q92547). The experiment in a line: fluorescence polarization titration. Conditions: reference: pSer304 peptide mock-treated without λ phosphatase; sites S304.
Assay [4] addresses GST-hBRCT5 M689A (Homo sapiens, UniProt Q92547, M689A). The experiment in a line: Fluorescence polarization binding, GST-hBRCT5 M689A.
The target in assay [5] is T1, GST-human TopBP1 BRCT5 (641-746), wild type (human, UniProt Q92547 641-746). The experiment in a line: fluorescence polarisation.
T1 sequence (Q92547 641-746): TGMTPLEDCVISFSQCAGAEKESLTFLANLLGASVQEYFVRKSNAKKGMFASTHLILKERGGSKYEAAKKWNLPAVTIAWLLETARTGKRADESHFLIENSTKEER
The target in assay [6] is human TopBP1 BRCT4/5 (549-746), untagged (human, UniProt Q92547 549-746). Put plainly: fluorescence polarisation.
Sequence of human TopBP1 BRCT4/5 (549-746), untagged (Q92547 549-746): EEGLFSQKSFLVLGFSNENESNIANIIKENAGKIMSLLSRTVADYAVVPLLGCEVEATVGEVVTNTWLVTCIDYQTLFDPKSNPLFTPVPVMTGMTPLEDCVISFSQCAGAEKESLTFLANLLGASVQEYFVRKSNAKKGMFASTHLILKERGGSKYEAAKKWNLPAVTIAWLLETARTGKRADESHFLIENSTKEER
The target in assay [7] is GST-human TopBP1 BRCT4/5 (549-746) (human, UniProt Q92547 549-746). The experiment in a line: fluorescence polarisation.
Sequence of GST-human TopBP1 BRCT4/5 (549-746) (Q92547 549-746): as above
Assay [8] has as its target T2, mouse TopBP1 BRCT4/5 (553-749), untagged (mouse, UniProt Q6ZQF0 553-749).
T2 sequence (looked up): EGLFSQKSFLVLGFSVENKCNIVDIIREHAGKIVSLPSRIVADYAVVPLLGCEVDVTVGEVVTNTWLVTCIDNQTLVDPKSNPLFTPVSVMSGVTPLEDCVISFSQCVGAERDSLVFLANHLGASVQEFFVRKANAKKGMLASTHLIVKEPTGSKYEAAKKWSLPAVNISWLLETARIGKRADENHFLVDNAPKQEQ
The experiment in a line: fluorescence polarisation.

The target of assay [9] is GST-human TopBP1 BRCT5 S654A (human, UniProt Q92547 641-746, S654A). Put plainly: fluorescence polarisation.
Sequence of GST-human TopBP1 BRCT5 S654A (Q92547 641-746 S654A): as the sequence (Q92547 641-746) above, with S14A counted along it
Assay [10] has as its target GST-human TopBP1 BRCT5 K704A (human, UniProt Q92547 641-746, K704A). The experiment in a line: fluorescence polarisation.
In assay [11] the target is GST-human TopBP1 BRCT5 R681E/K682E (human, UniProt Q92547 641-746, R681E | K682E). The experiment in a line: fluorescence polarisation.
Sequence of GST-human TopBP1 BRCT5 R681E/K682E (Q92547 641-746 R681E/K682E): as the sequence (Q92547 641-746) above, with R41E, K42E counted along it
The target in assay [12] is GST-human TopBP1 BRCT5 K686E/K687E (human, UniProt Q92547 641-746, K686E | K687E). The experiment in a line: fluorescence polarisation.
Sequence of GST-human TopBP1 BRCT5 K686E/K687E (Q92547 641-746 K686E/K687E): as the sequence (Q92547 641-746) above, with K46E, K47E counted along it
Assay [13] has as its target GST-human TopBP1 BRCT5 A707K (human, UniProt Q92547 641-746, A707K). The experiment in a line: fluorescence polarisation.
Assay [14] addresses GST-human TopBP1 BRCT5 A707D (human, UniProt Q92547 641-746, A707D). The experiment in a line: fluorescence polarisation.
The target in assay [15] is GST-human TopBP1 BRCT5 M689A (human, UniProt Q92547 641-746, M689A). Put plainly: fluorescence polarisation.
Sequence of GST-human TopBP1 BRCT5 M689A (Q92547 641-746 M689A): as the sequence (Q92547 641-746) above, with M49A counted along it
In assay [16] the target is GST-human TopBP1 BRCT5 Y678A (human, UniProt Q92547 641-746, Y678A). Put plainly: fluorescence polarisation.
Sequence of GST-human TopBP1 BRCT5 Y678A (Q92547 641-746 Y678A): as the sequence (Q92547 641-746) above, with Y38A counted along it
The target in assay [17] is T1, GST-human TopBP1 BRCT5 (641-746), wild …. The experiment in a line: fluorescence polarisation. The source holds these as a separate data set.
The target is the same in assay [18]. Put plainly: fluorescence polarisation. This is another data set of the same source.

Where “and” joins values, the source holds several entries; their conditions need not be identical. Equal values may be shown once. Read-outs that look alike come from different tables or passages of the source. Square brackets hold non-standard residues; d marks the D form. Peptide text beside a SMILES is read from it. * marks the point of attachment. FITC = O=C1OC2(c3ccc(O)cc3Oc3cc(O)ccc32)c2ccc(NC(=S)*)cc21; pT = C[C@@H](OP(=O)(O)O)[C@H](N)C(=O)O; pS = N[C@@H](COP(=O)(O)O)C(=O)O

Sequence of GST-hTopBP1 BRCT5 WT (Q92547 641-746): as the sequence (Q92547 641-746) above
Sequence of TopBP1 BRCT4/5, untagged and GST-tagged forms (Q92547 549-746): as the sequence (Q92547 549-746) above
Sequence of GST-human TopBP1 BRCT5 A707K (Q92547 641-746 A707K): as the sequence (Q92547 641-746) above, with A67K counted along it
Sequence of GST-hBRCT5 M689A (Q92547 641-746 M689A): as the sequence (Q92547 641-746) above, with M49A counted along it
Sequence of GST-human TopBP1 BRCT5 A707D (Q92547 641-746 A707D): as the sequence (Q92547 641-746) above, with A67D counted along it
Sequence of GST-human TopBP1 BRCT5 K704A (Q92547 641-746 K704A): as the sequence (Q92547 641-746) above, with K64A counted along it

The term Kd denotes a measure of binding affinity in units of concentration. A low value points to tighter binding. `CC[C@H](C)[C@H](NC(=O)[C@@H](NC(=O)[C@H](CCC(=O)O)NC(=O)[C@H](CCC(=O)O)NC(=O)[C@@H]1CCCN1C(=O)[C@H](CO)NC(=O)[C@@H]1CCCN1C(=O)[C@@H]1CCCN1C(=O)[C@@H](NC(=O)[C@H](Cc1ccccc1)NC(=O)[C@H](CC(=O)O)NC(=O)[C@@H](NC(=O)[C@H](CC(=O)O)NC(=S)Nc1ccc2c(c1)C(=O)OC21c2ccc(O)cc2Oc2cc(O)ccc21)[C@@H](C)O)C(C)C)[C@@H](C)CC)C(N)=O` [Ser304] ({FITC}-DTDFVPPSPEEII-NH2) had a Kd in assay [1] (KD, FP, BLM pSer304 peptide treated with λ phosphatase, 1 hour at 30 °C) of no less than 60 µM.

`CC[C@H](C)[C@H](NC(=O)[C@@H](NC(=O)[C@H](CCC(=O)O)NC(=O)[C@H](CCC(=O)O)NC(=O)[C@@H]1CCCN1C(=O)[C@H](COP(=O)(O)O)NC(=O)[C@@H]1CCCN1C(=O)[C@@H]1CCCN1C(=O)[C@@H](NC(=O)[C@H](Cc1ccccc1)NC(=O)[C@H](CC(=O)O)NC(=O)[C@@H](NC(=O)[C@H](CC(=O)O)NC(=S)Nc1ccc2c(c1)C(=O)OC21c2ccc(O)cc2Oc2cc(O)ccc21)[C@@H](C)O)C(C)C)[C@@H](C)CC)C(N)=O` [pSer304] ({FITC}-DTDFVPP[pS]PEEII-NH2): the dissociation constant (Kd) in [2] lay in the range of 3 to 6 µM.

For `CC(C)C[C@H](NC(=O)[C@H](CC(=O)O)NC(=O)[C@H](CCCCN)NC(=O)[C@H](COP(=O)(O)O)NC(=O)[C@@H](NC(=O)[C@H](CO)NC(=O)[C@H](CC(C)C)NC(=O)[C@@H](NC(=O)[C@H](CC(=O)O)NC(=O)[C@H](CCC(=O)O)NC(=O)[C@H](CCCCN)NC(=S)Nc1ccc2c(c1)C(=O)OC21c2ccc(O)cc2Oc2cc(O)ccc21)C(C)C)[C@@H](C)O)C(N)=O` [pSer338] ({FITC}-KEDVLST[pS]KDL-NH2), the Kd in assay [1] is no less than 300 µM.

Consider “BLM (Bloom syndrome, RecQ-like helicase) 297-309 (from UniProt P54132) λ phosphatase-treated pSer304 peptide”, for which the KD result in assay [3] is “weaker; reference 2.6 ± 0.4”.

As for `CC[C@H](C)[C@H](NC(=O)[C@H](Cc1ccccc1)NC(=O)CNC(=S)Nc1ccc2c(c1)C(=O)OC21c2ccc(O)cc2Oc2cc(O)ccc21)C(=O)N[C@@H](CC(=O)O)C(=O)N[C@@H](COP(=O)(O)O)C(=O)N[C@@H](CC(=O)O)C(=O)N[C@H](C(=O)N[C@@H](CC(=O)O)C(=O)N[C@H](C(=O)N[C@@H](CCC(=O)O)C(=O)N[C@@H](CCC(=O)O)C(=O)N[C@@H](CCC(=O)O)C(N)=O)C(C)C)[C@@H](C)OP(=O)(O)O` [MDC1, reference compound] ({FITC}-GFID[pS]D[pT]DVEEE-NH2), the equilibrium dissociation constant (Kd) in [1] and in [4] was 15 ± 1 µM each time.

With {FITC}-DTDFVPP[pS]PEEII-NH2 [FITC-labelled BLM pSer304 peptide (FITC-DTDFVPPpSPEEII-NH2)], the Kd in assay [5] is 3.9 ± 0.3 µM; in assay [6] it was 3.2 ± 0.8 µM; in assay [7], 6 ± 1 µM; in assay [8] it was 6 ± 2 µM; in assay [9], 33 ± 3 µM; in [10] it was 42 ± 3 µM. The Kd in assay [11] came to 45 ± 2 µM; in [12], 36 ± 3 µM; in assay [13], 70 ± 20 µM; in [14] it was 320 ± 40 µM; in assay [15], 53 ± 4 µM; in [16], 18 ± 2 µM. For the same molecule, in assay [17], the Kd was 2.6 µM and 3.7 µM.

Molecule {FITC}-DTDFVPPSPEEII-NH2 [Unphosphorylated Ser304 BLM peptide (FITC-DTDFVPPSPEEII-NH2)] had an equilibrium dissociation constant (Kd) in assay [18] of 60 ± 10 µM.

For {FITC}-KEDVLST[pS]KDL-NH2 [FITC-labelled BLM pSer338 peptide (FITC-KEDVLSTpSKDL-NH2)], the affinity in assay [5], expressed as Kd, was 285 ± 10 µM.
